Assays:
[1] = Selectivity index, ratio of IC50 for human HL7702 cells to IC50 for human NCI-H1975 cells; type: toxicity
Procedure, shortened: (§1)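 Selectivity index taken as the logarithm of the ratio of the HL7702 IC50 to the cancer-line IC50. […] Not calculated when an IC50 was lacking.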

NCI-H1975 = experiment: Cytotoxicity against human NCI-H1975 cells assessed as reduction in cell viability after 72 hrs by MTT assay; type: functional, cell-based; conditions: NCI-H1975, 72 h
Procedure, shortened: (§2)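 Cells in RPMI 1640 with 10% heat-inactivated FBS and penicillin/streptomycin at 37 °C, 5% CO2. Seeded at 4000 per well, adhered overnight, then exposed to graded compound concentrations in triplicate wells for 72 h. MTT (5 mg/mL stock) added for 4 h, dissolved in DMSO, A490 read. IC50 is the concentration reducing viability by 50% versus untreated control.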

[2] = Selectivity index, ratio of IC50 for human HL7702 cells to IC50 for human A549 cells; type: toxicity; procedure, shortened: as §1
L02 = experiment: Cytotoxicity against human HL7702 cells assessed as reduction in cell viability after 72 hrs by MTT assay; type: cell-based; conditions: L02, 72 h; procedure, shortened: as §2
NCI-H1650 = experiment: Cytotoxicity against human NCI-H1650 cells assessed as reduction in cell viability after 72 hrs by MTT assay; type: functional, cell-based; conditions: NCI-H1650, 72 h; procedure, shortened: as §2
A549 [3] = experiment: Cytotoxicity against human A549 cells assessed as reduction in cell viability after 72 hrs by MTT assay; type: functional, cell-based; conditions: A549, 72 h; procedure, shortened: as §2
[4] = Selectivity index, ratio of IC50 for human HL7702 cells to IC50 for human H460 cells; type: toxicity; procedure, shortened: as §1
[5] = Selectivity index, ratio of IC50 for human HL7702 cells to IC50 for human NCI-H1650 cells; type: toxicity; procedure, shortened: as §1
NCI-H460 = experiment: Cytotoxicity against human H460 cells assessed as reduction in cell viability after 72 hrs by MTT assay; type: functional, cell-based; conditions: NCI-H460, 72 h; procedure, shortened: as §2
A549 [6] = experiment: Anticlonogenic activity against human A549 cells assessed as inhibition of clonogenic growth at 9 uM incubated for 2 days followed by replacement of growth media and measured after 8 days by crystal violet staining-based assay relative to control; type: functional
Procedure, shortened: (§3)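 A549 cells grown in 1640 medium with 10% heat-inactivated FBS at 37 °C, 5% CO2. Seeded at 1000 cells per well, then exposed to drug or left untreated. Medium, with or without drug, replaced after 2 days. 8 days later colonies fixed with 1% methanol and 1% formaldehyde, stained with 0.5% crystal violet and photographed. Percent inhibition expressed relative to control.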

A549 [7] = experiment: Anticlonogenic activity against human A549 cells assessed as inhibition of clonogenic growth at 3 uM incubated for 2 days followed by replacement of growth media and measured after 8 days by crystal violet staining-based assay relative to control; type: functional; procedure, shortened: as §3

For `Cc1ccc2nc(NCCN)c3ncc(C)n3c2c1` [BMS-345541], the “log(RatioIC50)” value [1] was 0.28, the IC50 (NCI-H1975) was 8 µM and the “log(RatioIC50)” value [2] was 0.25. It also gave an IC50 (L02) of 15.3 µM, an IC50 (NCI-H1650) of 9.3 µM and an IC50 (A549 [3]) of 8.6 µM. For the same compound, the “log(RatioIC50)” value [4] was 0.74, the “log(RatioIC50)” value [5] was 0.22 and the IC50 (NCI-H460) was 2.8 µM.
With `COc1cc(/C=C2\CN(C(=O)c3ccccc3F)C/C(=C\c3cc(OC)c(OC)c(OC)c3)C2=O)cc(OC)c1OC` the “log(RatioIC50)” value [1] was 0.5, the IC50 (NCI-H1975) was 1.4 µM and the “log(RatioIC50)” value [2] was 0.8. For the same compound, the IC50 (L02) was 4.4 µM, the IC50 (NCI-H1650) was 1.9 µM and the IC50 (A549 [3]) was 0.7 µM. For the same compound, the “log(RatioIC50)” value [4] was 0.47, the “log(RatioIC50)” value [5] was 0.36 and the IC50 (NCI-H460) was 1.5 µM.
With `CCN1C/C(=C\c2cc(OC)c(OC)c(OC)c2)C(=O)/C(=C/c2cc(OC)c(OC)c(OC)c2)C1` the “log(RatioIC50)” value [1] was 0.29, the IC50 (NCI-H1975) was 6.5 µM and the “log(RatioIC50)” value [2] was 0.48. For the same compound, the IC50 (L02) was 12.8 µM, the IC50 (NCI-H1650) was 8.2 µM and the IC50 (A549 [3]) was 4.2 µM. The “log(RatioIC50)” value [4] was 0.42, the “log(RatioIC50)” value [5] was 0.19 and the IC50 (NCI-H460) was 4.9 µM.
With `CCCN1C/C(=C\c2ccc(OC)c(OC)c2)C(=O)/C(=C/c2ccc(OC)c(OC)c2)C1` the “log(RatioIC50)” value [1] was 0.27, the IC50 (NCI-H1975) was 11.2 µM and the “log(RatioIC50)” value [2] was 0.7. The IC50 (L02) was 21 µM, the IC50 (NCI-H1650) was 16 µM and the IC50 (A549 [3]) was 4.2 µM. The “log(RatioIC50)” value [4] was 0.71, the “log(RatioIC50)” value [5] was 0.12 and the IC50 (NCI-H460) was 4.1 µM.
`O=c1[nH]cc(F)c(=O)[nH]1` [FLUOROURACIL] gave an inhibition at 9 µM (A549 [6]) of 70% and an inhibition at 3 µM (A549 [7]) of 38%.
For `O=C1/C(=C/c2ccccc2F)CNC/C1=C\c1ccccc1F`, the “log(RatioIC50)” value [1] was 0.59, the IC50 (NCI-H1975) was 1.3 µM and the “log(RatioIC50)” value [2] was 0.33. It also gave an IC50 (L02) of 5.1 µM, an IC50 (NCI-H1650) of 1.7 µM and an IC50 (A549 [3]) of 2.4 µM. The “log(RatioIC50)” value [4] was 0.63, the “log(RatioIC50)” value [5] was 0.48 and the IC50 (NCI-H460) was 1.2 µM.
In the case of `COc1ccc(/C=C2\CNC/C(=C\c3ccc(OC)c(OC)c3)C2=O)cc1OC`, the “log(RatioIC50)” value [1] is reported as 0.17, the IC50 (NCI-H1975) is reported as 10.3 µM and the “log(RatioIC50)” value [2] is reported as 0.72. It also gave an IC50 (L02) of 15.1 µM, an IC50 (NCI-H1650) of 16.7 µM and an IC50 (A549 [3]) of 2.9 µM. For the same compound, the “log(RatioIC50)” value [4] was 0.37, the log(RatioIC50) [5] was -0.04 and the IC50 (NCI-H460) was 6.4 µM.
In the case of `CCN1C/C(=C\c2ccc(OC)c(OC)c2)C(=O)/C(=C/c2ccc(OC)c(OC)c2)C1`, the “log(RatioIC50)” value [1] is reported as 0.06, the IC50 (NCI-H1975) is reported as 8.5 µM and the “log(RatioIC50)” value [2] is reported as 0.43. For the same compound, the IC50 (L02) was 9.8 µM, the IC50 (NCI-H1650) was 12 µM and the IC50 (A549 [3]) was 3.6 µM. For the same compound, the “log(RatioIC50)” value [4] was 0.43, the “log(RatioIC50)” value [5] was -0.09 and the IC50 (NCI-H460) was 3.6 µM.
For `COc1ccc(/C=C2\CN(C)C/C(=C\c3ccc(OC)c(OC)c3)C2=O)cc1OC`, the “log(RatioIC50)” value [1] was 0.44, the IC50 (NCI-H1975) was 6.6 µM and the “log(RatioIC50)” value [2] was 1.15. The IC50 (L02) was 18.2 µM, the IC50 (NCI-H1650) was 9 µM and the IC50 (A549 [3]) was 1.3 µM. For the same compound, the “log(RatioIC50)” value [4] was 0.77, the “log(RatioIC50)” value [5] was 0.31 and the IC50 (NCI-H460) was 3.1 µM.
In the case of `COc1cc(/C=C2\CN(C(=O)C(C)C)C/C(=C\c3cc(OC)c(OC)c(OC)c3)C2=O)cc(OC)c1OC`, the “log(RatioIC50)” value [1] is reported as 0.81, the IC50 (NCI-H1975) is reported as 1.9 µM and the “log(RatioIC50)” value [2] is reported as 1.18. For the same compound, the IC50 (L02) was 12.2 µM, the IC50 (NCI-H1650) was 10.8 µM and the IC50 (A549 [3]) was 0.8 µM. The “log(RatioIC50)” value [4] was 0.79, the “log(RatioIC50)” value [5] was 0.05 and the IC50 (NCI-H460) was 2 µM.
For `CCC(=O)N1C/C(=C\c2cc(OC)c(OC)c(OC)c2)C(=O)/C(=C/c2cc(OC)c(OC)c(OC)c2)C1`, the “log(RatioIC50)” value [1] was 0.39, the IC50 (NCI-H1975) was 1.7 µM and the “log(RatioIC50)” value [2] was 0.72. It also gave an IC50 (L02) of 4.2 µM, an IC50 (NCI-H1650) of 4.4 µM and an IC50 (A549 [3]) of 0.8 µM. The “log(RatioIC50)” value [4] was 0.19, the “log(RatioIC50)” value [5] was -0.02 and the IC50 (NCI-H460) was 2.7 µM.
With `COc1cc(/C=C/C(=O)CC(=O)/C=C/c2ccc(O)c(OC)c2)ccc1O` [CURCUMIN] the “log(RatioIC50)” value [1] was 0.71, the IC50 (NCI-H1975) was 1.4 µM and the “log(RatioIC50)” value [2] was 0.02. For the same compound, the IC50 (L02) was 7.2 µM, the IC50 (A549 [3]) was 6.8 µM and the “log(RatioIC50)” value [4] was -0.07. The “log(RatioIC50)” value [5] was -0.45 and the IC50 (NCI-H460) was 8.5 µM.
In the case of `COc1cc(/C=C2\CN(C(=O)CCC(=O)O)C/C(=C\c3cc(OC)c(OC)c(OC)c3)C2=O)cc(OC)c1OC`, the IC50 (NCI-H1975) is reported as greater than 60 µM, the IC50 (L02) is reported as greater than 60 µM and the IC50 (NCI-H1650) is reported as greater than 60 µM. It also gave an IC50 (A549 [3]) of 17.9 µM and an IC50 (NCI-H460) greater than 60 µM.
For `COc1cc(/C=C2\CNC/C(=C\c3cc(OC)c(OC)c(OC)c3)C2=O)cc(OC)c1OC`, the “log(RatioIC50)” value [1] was 0.28, the IC50 (NCI-H1975) was 4 µM and the “log(RatioIC50)” value [2] was 0.8. For the same compound, the IC50 (L02) was 7.6 µM, the IC50 (NCI-H1650) was 4.2 µM and the IC50 (A549 [3]) was 1.2 µM. The “log(RatioIC50)” value [4] was 0.7, the “log(RatioIC50)” value [5] was 0.26 and the IC50 (NCI-H460) was 1.5 µM.

Reference: ChEMBL document CHEMBL4152210, “Design, synthesis, anti-lung cancer activity, and chemosensitization of tumor-selective MCACs based on ROS-mediated JNK pathway activation and NF-κB pathway inhibition” (Eur J Med Chem, 2018)
